AI-2 QS modul: modulators of Vibrio harveyi AI-2 quorum sensing system | Vibrio harveyi JMH597 AI-2 luminescence/OD600 ratio, 9 h; hits give low values; strain lacks LuxN and CqsS sensors; 0 = neutral-control median | activity change, % at 7.5 µM | 300,000 compounds, 0.4% hits; in the data active = activity change below about -75%, passing the limit was not always enough; inconclusive = no clear call, values can overlap the other calls;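 note: luminescence divided by OD600 gain over 9 h not by final OD600 alone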
T cruzi repl: blocks replication of Trypanosoma cruzi; T. cruzi beta-gal in NIH3T3, luminescence, 90 h; inhibition, % (test concentration not listed); 300,000 compounds, 1.4% hits; AID 1885;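 active = mean inhibition across valid replicates above about 55%, limit read from the data; inconclusive = mean below that limit but half or more replicates reach it; inactive = mean below it, under half of replicates reach it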;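 note: signal also drops with host cell toxicity which is not excluded here; 0% = plate median of DMSO wells and 100% = zero luminescence signal; higher percent means less beta-gal luminescence so fewer parasites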
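Test system: β-gal T. cruzi (Tulahuen C4) inside NIH/3T3 cells / Quantity: 5,000 cells/well / Measured by: luminescence from GalScreen with 0.05% NP40, read after 60 min / Medium: DMEM plus 2% FBS / Measure: parasite load inhibition, % / Reagent: Tulahuen C4 trypomastigotes, 5000/well / Schedule: co-culture of at least 90 h after 3 h attachment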
HIF act: HIF pathway transcriptional activation; 300,000 compounds, 0.32% hits; U2OS HRE-luciferase reporter, luminescence; normalized: DMSO 0%, desferrioxamine 100%; activation, % at 7.5 µM (by protocol);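 active = mean activation of at least 10% of the iron chelator positive control signal, with at least half of replicates also reaching 10%; inconclusive = mean and replicate majority disagree about reaching 10%; inactive = mean and most replicates under 10%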
ARNT TACC3 PPI: disrupts binding between human ARNT and TACC3; Q9Y6A5; AlphaScreen His-ARNT PAS-B/GST-TACC3 binding, luminescence; TACC3 fragment carries E629A point mutation; inhibition, % at 9.99 µM; 390,000 compounds, 0.66% hits; AID 623870;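 active = mean inhibition of replicates at least 50% and at least half of replicates each reaching 50%; inconclusive = half or more replicates reach 50% but mean below 50%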;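 note: 0% = complete ARNT plus TACC3 wells and 100% = ARNT alone without TACC3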
JMH597 growth rt: retest: blocks Vibrio harveyi JMH597 growth. shares compounds with AI-2 QS modul. OD600 absorbance, 9 h; lacks LuxN and CqsS sensors. growth inhibition, % at 7.5 µM. 750 compounds, 1% hits;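 active = every replicate shows growth inhibition above 50%; inconclusive = at least half, but not all, replicates pass that cutoff; inactive = fewer than half of replicates pass it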
BB721 const-QS lum: retest counter-screen: lowers luminescence of constitutive-QS Vibrio harveyi BB721; shares compounds with AI-2 QS modul; 9 h; inhibition, % at 7.5 µM; 750 compounds, 95% hits;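 active = inhibition above about 80% in every replicate, not just on average, limit read from the data; inconclusive = at least half of replicates past the limit, but not all; inactive = fewer than half of replicates past the limit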
BB721 growth: retest Vibrio harveyi BB721 growth inhibition; AID 2728; growth inhibition, % at 7.5 µM; 750 compounds, 3% hits; OD600 absorbance, 9 h; shares compounds with AI-2 QS modul;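 active = every replicate shows growth inhibition above 50%; inconclusive = at least half but not all replicates above 50% inhibition; inactive = under half of replicates above 50% inhibition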
JMH597 AI-2 mod: Vibrio harveyi AI-2 signaling luminescence modulation – JMH597 strain, confirmation | shares compounds with AI-2 QS modul | Vibrio harveyi JMH597 AI-2 quorum sensing luminescence, 9 h; luxN and CqsS knockout, AI-2 only | inhibition, % at 7.5 µM | 750 compounds, 97% hits;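 active = every replicate shows more than 75% inhibition of signal versus neutral control wells; inconclusive = half to three quarters of replicates exceed 75% inhibition; inactive = fewer than half of replicates exceed 75% inhibition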
An asterisk follows results filed as active; u = inconclusive; x = no result given. Hits are enriched below; roughly 2% of the tested compounds scored in any of these assays.

SMILES	AI-2 QS modul	T cruzi repl	HIF act	ARNT TACC3 PPI	JMH597 growth rt	BB721 const-QS lum	BB721 growth	JMH597 AI-2 mod
O=C(NCCc1c[nH]c2ccccc12)C(=O)c1c[nH]c2ccccc12	-90*	19	0	5	25	96*	6	97*
C[C@H](CO)N1C[C@H](C)[C@H](CN(C)C(=O)Nc2ccc3c(c2)OCO3)Oc2ccc(NC(=O)C3CC3)cc2CC1=O	x	x	x	0	x	x	x	x
C[C@H]1CN([C@@H](C)CO)C(=O)Cc2cc(NC(=O)CCCCCC(=O)Nc3ccccc3N)ccc2O[C@H]1CN(C)Cc1ccc(-c2ccccc2)cc1	x	x	x	-1	x	x	x	x
COc1ccc(C(=O)NNC(=O)c2ccccn2)cc1	12	-5	-3	22	x	x	x	x
CCCSc1nsc(NC(=O)CCC)n1	31	56*	1	-4	x	x	x	x
C[C@H]1CN([C@@H](C)CO)C(=O)c2cc(NC(=O)Cc3ccccc3)ccc2O[C@@H]1CN(C)Cc1ccncc1	x	x	x	-2	x	x	x	x
CC(C)c1ccc(O)c(NC(=O)c2cncc(Br)c2)c1	-94*	0	1	-2	8	98*	32	98*
Cc1ccc(C)c(NC(=O)CSc2cccc3cccnc23)c1	5	-11	-20	-9	x	x	x	x
CCCSc1nsc(NC(=O)c2cccnc2OCC)n1	-95*	6	1	30	69	100*	-25	100*
COc1ccc(N(CC(=O)Nc2ccc(OC)c(OC)c2)S(=O)(=O)c2ccccc2)cc1Cl	6	20	-1	4	x	x	x	x
Nc1nc(SCC(=O)Nc2ccc(Oc3ccccc3)cc2)n[nH]1	-90*	13	-1	-7	23	95*	19	97*
COc1ccc(Cc2nc(-c3ccccc3)no2)cc1	-93*	13	3	-1	13	98*	-44	98*
Clc1nc(-c2ccccc2)ncc1Oc1ccccc1	-85*	-1	1	x	18	97*	22	98*
C[C@H](CO)N1C[C@H](C)[C@@H](CN(C)Cc2cccnc2)Oc2ncc(-c3ccncc3)cc2C1=O	x	x	x	1	x	x	x	x
C[C@@H]1CN([C@H](C)CO)C(=O)c2cc(C#Cc3ccccc3F)cnc2O[C@@H]1CN(C)C	x	x	x	0	x	x	x	x
COc1ccc(-c2cnc3c(c2)C(=O)N([C@H](C)CO)C[C@H](C)[C@@H](CN(C)C(=O)NC2CCCC2)O3)cc1	x	x	x	-4	x	x	x	x
COc1ccc(NC(=O)CN2C(=O)NC(c3ccccc3)(c3ccccc3)C2=O)cc1	-94*	-3	0	-12	2	92*	14	96*
CCCCc1ccc(NC(=O)CSc2nc3ncccc3[nH]2)cc1	-88*	12	x	13	3	93*	7	96*
COc1ccccc1CNC(=O)COc1ccc(S(=O)(=O)N2CCCC2)cc1	u	2	1	30	19	85*	8	93*
O=C(COc1nncc2ccccc12)Nc1ccc(F)c(F)c1	-96*	9	0	-5	-23	99*	-18	99*
O=S(=O)(NCC(c1cccnc1)N1CCc2ccccc2C1)c1ccccc1 (stereo not given)	12	23	0	0	x	x	x	x
O=C(CNc1ccccc1)N/N=C/c1c(O)ccc2ccccc12	61	11	-1	x	x	x	x	x
COc1ccc(CC(=O)Nc2ccc(S(=O)(=O)NCC3CCCO3)cc2)cc1 (stereo not given)	-93*	-19	0	-1	31	99*	-34	100*
CC(C)n1cc(/C=C/c2cc[n+](C)cc2)c2ccccc21	17	45	1	3	x	x	x	x
OCCNc1ncnc2c1c(-c1ccccc1)c(-c1ccccc1)n2Cc1ccco1	8	5	0	18	x	x	x	x
O=C(Nc1ccc(S(=O)(=O)N2CCCC2)cc1)C1COc2ccccc2O1 (stereo not given)	u	-6	0	-4	23	93*	-23	99*
COCCNC(=O)C[C@H]1C[C@H]2c3cc(NC(=O)Nc4ccc(C(F)(F)F)cc4)ccc3O[C@H]2[C@@H](CO)O1	x	x	x	-2	x	x	x	x
